Laboratory results published in the EternaBench riboswitch data.

Tested on: MS2 coat protein
Assay: apparent Kd, MS2 coat protein; higher = weaker binding; RNA-MaP array; FMN 200 µM where present
Procedure, shortened: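 Binding was read on Illumina sequencing-chip clusters where stalled E. coli RNA polymerase had transcribed each design. A titration of SNAP-549-labelled MS2 coat protein began at 0.7 or 1.5 nM and doubled to 3 µM, once without ligand and once with constant ligand, in 100 mM Tris-HCl pH 7.5, 80 mM KCl, 4 mM MgCl2, BSA, DTT, yeast tRNA and Tween-20. The apparent Kd is the median of filtered per-cluster binding-curve fits, based on green signal normalised to red-channel RNA signal and control-cluster median Fmax.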

[1] = designed as: ON switch for flavin mononucleotide, no ligand
[2] = ligand present: flavin mononucleotide, designed as: ON switch for flavin mononucleotide
[3] = designed as: OFF switch for flavin mononucleotide, no ligand
[4] = ligand present: flavin mononucleotide, designed as: OFF switch for flavin mononucleotide

Sequence | apparent Kd [1] | apparent Kd [2] | apparent Kd [3] | apparent Kd [4]
AAAAUCUAUAGAGGAUAUCGUUCUUAAAGAGAAUGAGAAGGCUAACAAUCAUGAGGACAUGAGGAUCACCCAUGUUGUGACCAU | 19.1 nM | 9.71 nM |  | 
UCGCUCCGUGUAGGAUAUCGCCGUUCUAUUCGGCGAGAAGGACAUGAGGAUCACCCAUGUAUGUUAUUAUCACGCGUGGCGCAA |  |  | 16 nM | 19.1 nM
AACGUGGCUUAGGAUAUUGCUACGCAAAAGUAACAAGAAGGAGGCACAUGAGGAUCACCCAUGUGAUUCGUUGA |  |  | 19.8 nM | 44.9 nM
GUAGAGUAGUGAGGAUAUACGAGAACGAUAGUUCGGCGAUCCAUUAAUACAUGAGGAUCACCCAUGUAGAAGGCACUUCUCUAC |  |  | 7.11 nM | 90.4 nM
GCCACGGGAGGAUAUCGCGGAGGCUACAUGAGGAUCACCCAUGUCUGGUCUUCGUGCUCCCGAGAAGGCCCGUCAG |  |  | 14 nM | 32.9 nM
AAUCGGGAGCAGAAGGCAUGUCAAAAGACAUGAGGAUCACCCAUGUAUAAAAGGCGAAAGCCGCAUGAGGAUAUGCUCCCGUAA | 29.4 nM | 5.81 nM |  | 
CACGUGUAAGGAUAUGACAAUGGUAUCUUCGGAUACCAUUGUCAGAAGGUACAUGAGGAUCACCCAUGUAACAC |  |  | 16.1 nM | 26.8 nM
CAGUCUACAGGAUAUACAUGAGGAUCACCCAUGUGUUUUCACUUUCAGUAGUCUAUAUGUAGAAGGGUAGACUG |  |  | 24.8 nM | 90.1 nM
GUAUUUUUACAGAAGGUGUAUUACAUGAGGAUCACCCAUGUUUUAUGGAAUAAAGAUUUUAUUUACAAGGAUAUGUACUAUUUU | 31.7 nM | 20.6 nM |  | 
UAUUAGCUAGGAUAUACAUGAGGAUCACCCAUGUCACGGGUCCACUUGUCCUAUGCGUGUAGAAGGAGCGACCC |  |  | 22.4 nM | 25.8 nM
ACAUUUUAUGCAGGAUAUUGACAUAGGAUUAAACAAGAAGGGCAUUACAUGAGGAUCACCCAUGUUUUAUUGGUAUAUAAGUUC |  |  |  | 14 nM
CAGCUGAAAGUCAGGAUAUCUAGAGCGAUAGCUCUAGAGAAGGGACAUGAGGAUCACCCAUGUCACUCCAGCUG |  |  | 17.1 nM | 20.4 nM
UGAACUAUGUAGAAGGCCCAUAUUUAUACUUAGGGAGGAUAUACAUGAGGAUCACCCAUGUAUAGAGCAAGUGGACUUGUCACU |  |  | 17.9 nM | 20.2 nM
AAAACACGCGAGAAGGAGGCCUGAUCCUCCACAUGAGGAUCACCCAUGUGCCUAGGAUAUCGCAACCUUUCAGGUUACACCUGG |  |  | 70 nM | 10.2 nM
UUUAUGUCAGGAUAUGAGUAGUAGAACAAUAGUACUACUACUCAGAAGGGACAUGAGGAUCACCCAUGUGCCUC |  |  | 35.2 nM | 291 nM
AGUACCAUGUAGAAGGCAUAUCUCAAAGAGAUAUGAGGAUAUACAUGAGGAUCACCCAUGUAAAUGUACUCCAGGAAACUGGAA |  |  | 28.3 nM | 136 nM
UUAUUUAUGCAAGGAUAUCAAUUAUAUACAAAUCCAACAUGAGGAUCACCCAUGUUUUAUUUUUUUGAGAAGGUGUAUUGUCAG | 36.1 nM | 40.5 nM |  | 
UAAACGUUCUAGAAGGUGCUUUUGUUAAACAAGCAAGGAUAUAGACAUGAGGAUCACCCAUGUCUUUUAGACAUCGACAUACUU |  |  | 6.9 nM | 8.03 nM
ACCUGACAUGAGGAUCACCCAUGUCAGGAUAUGUACAUCAGGAAAAAAAAACUGAUGUACAGAAGGGACUUGGG |  |  | 22.4 nM | 18.1 nM
AAGCAGGUAAUAAAGUAGAAAUACAUGAGGAUCACCCAUGUAUAGGAUAUCGUCAGGAAUACUGACGAGAAGGAUACAUCCUGC |  |  | 15.3 nM | 18.6 nM
GGCUUGCAGCUAGGAUAUGGGCGAUCACAUGAGGAUCACCCAUGUCAACAUCAAAACAAGAUUAACCAGAAGGAGCCGCGGGUC | 21.3 nM | 705 nM |  | 
UUUACAUGAGGAUCACCCAUGUUUAGAAAGAUUGGUUUAGGUGAGGAUAUACAUGAUAAUGAAUUGUAGAAGGCACUGGGUACA | 30.1 nM | 24 nM |  | 
GGAUUACAUGAGGAUCACCCAUGUGAGGAUAUCGAUGUCCUCAGUCAAGUGCGGGACUCGAGAAGGCACUUGGA |  |  | 64.2 nM | 32 nM
CUUAAGGCAGGAUAUGCUUUUUGUGACAUGAGGAUCACCCAUGUGAUGCAGUUUGGGUUUGCAGAAGGGCCUGAGU |  |  | 111 nM | 61.1 nM
CCGGAAGUAGAGGAUAUAGGAGUCGAUAGACUCCUAGAAGGCUAUACAUGAGGAUCACCCAUGUGUCCUACCGG |  |  | 19.6 nM | 31 nM
GAGCGAAAGCUCAAUGUCGAUAGCAGAAGGACAUGAAAAUACAUGAAAACAUGAGGAUCACCCAUGUAGGAUAUGCUAUCGACU |  |  | 8.75 nM | 89.4 nM
GCCAAGGUACAGAAGGGACUACAUGAGGAUCACCCAUGUGUUUCUGCACGUAAAUGAUACAGUGGUCAGGAUAUGUGCUCCAAA |  |  | 9.49 nM | 25.8 nM
UUGGACGUCGUAGGAUAUGUAGGACAUUCCUACAUGAGGAUCACCCAUGUUGACAUGGAAGAAGGACAGAAGGACGAUGUCCAU | 152 nM | 10.6 nM |  | 
